STAT3 blocker: reduces IL-6 driven STAT3 reporter signal; U3A cells, IL-6 STAT3-luciferase reporter, luminescence; host cell line lacks STAT1; inhibition, % at 5.5 µM; 0.89% of 190,000 active; AID 862;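 active means inhibition above the mean inhibition across all screened compounds plus 3 SD, cut at about 44% in these data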;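 further: 0% = DMSO only wells and 100% = 100 µM nifuroxazide control wells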
STAT3 activator: activators of IL-6 induced STAT3 signaling; U3A cells, IL-6 STAT3-luciferase reporter, luminescence; 100% = signal with IL-6 EC80 alone; 0.91% of 190,000 active; activation (% of control), % at 5.6 µM;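 active means activation above the screen-wide mean of compound activation plus 3 SD, cut at about 130% in these data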;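 further: 0% = background luminescence of wells with medium and substrate only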
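Test system: Human STAT1-deficient U3A cells with stable STAT3-luciferase reporter | Also added: Interleukin-6, 33 ng/mL | Timing: Compound pre-incubation 1 h before IL-6, then 6 h stimulation at 37 °C | Technique: Luciferase reporter luminescence | Read-out: Percent of IL-6-only median luminescence | Benchmarks: IL-6-only wells as 100% reference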
NF-kB neuron act: NF-kB expression increase, human neuronal cells. NF-kB reporter expression; stronger effect = higher value. fold change at 12.5 µM. 1.6% of 190,000 active. AID 1239; in the data active means fold change above about 3.3
STAT1 inh: inhibitors of IFN-gamma induced STAT1 signaling. NIH 3T3 STAT1-luciferase reporter, luminescence. inhibition, % at 5.5 µM. 0.35% of 200,000 active;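 active means inhibition above a set limit, the mean inhibition across all tested compounds plus 3 SD, cut at about 34% in these data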;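 further: 0% = IFN-gamma with DMSO and 100% = IFN-gamma with 300 µM nifuroxazide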
APP 5'UTR act: activates APP 5'UTR luciferase reporter. activation, % at 2 µM. AID 1276. 1% of 190,000 active. SH-SY5Y APP 5'UTR luciferase reporter, luminescence; zero percent = DMSO vehicle wells;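 active means activation above a set limit, based on mean plus 3 SD of controls, cut at about 140% in these data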
STAT1 act: STAT1 signaling activation | activation (% of control), % at 5.5 µM | AID 932 | NIH 3T3 STAT1-luciferase reporter, IFN-gamma, luminescence; 100% = IFN-gamma alone, no compound | 2.6% of 200,000 active;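 active means activation above the screen-wide mean activation plus 3 SD, cut at about 130% in these data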;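 further: raw ratio to IFN-gamma control signal so 100% means no change and 0% no light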
STAT1 activ conf: STAT1 activation, confirmation assay; NIH 3T3 STAT1-luciferase reporter, IFN-gamma potentiation, luminescence; 100% = IFN-gamma EC80 alone, no compound; AID 1262; activation (% of control), % at 5.7 µM; 97% of 1,200 active; shares compounds with STAT1 act;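 active means activation above a set limit carried over from the earlier primary STAT1 screen, cut at about 140% in these data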;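 further: simple ratio to median IFN-gamma plus DMSO wells so 0% means no light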
NFkB act: activates NF-kappaB, counter-screen to STAT1 activators; activation (% of control), % at 5.7 µM; AID 1306; shares compounds with STAT1 act; HEK293T NF-kB luciferase reporter, TNF-alpha stimulated, luminescence; 100% = TNF-alpha with vehicle only; 43% of 1,200 active;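 active means activation above the mean of solvent-only control wells plus 3 SD, set per campaign, cut at about 130% in these data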;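 further: TNF-alpha given at a submaximal dose yielding about 80% of full reporter signal; values are well signal over median control so 100% means no change and 0% no light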
STAT3 act STAT1c: activates human STAT3, counter-screen to STAT1 activators; shares compounds with STAT1 act; U3A cells STAT3-luciferase reporter, IL-6, luminescence; cells lack STAT1; 100 = IL-6 alone, no compound effect; activation (% of control), % at 5.7 µM; 46% of 1,200 active; AID 1316;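 active means activation above the solvent-only control well mean plus 3 SD, set per plate batch, cut at about 110% in these data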;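 further: 0% = no luminescence and 100% = median IL-6 plus DMSO wells; higher means more STAT3 reporter activation so hits are non-selective activators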
* = called active by the depositor; nt = no result given. Compounds with a hit are over-represented: about 4.9% of the library has one in this group of screens.

SMILES	STAT3 blocker	STAT3 activator	NF-kB neuron act	STAT1 inh	APP 5'UTR act	STAT1 act	STAT1 activ conf	NFkB act	STAT3 act STAT1c
C/C(=N/NC(=O)c1ccco1)c1ccc(NC(=O)c2ccc(F)cc2)cc1	0.6	99.6	1.04	-63.1	56.0	155.3*	125.1	118.3	96.3
CC(=O)Nc1ccc(N=NN2CCOCC2)cc1	-10.9	110.4	1.86	-19.1	11.8	116.6	nt	nt	nt
COc1ccc(C(=O)N2CCN(c3ccccn3)CC2)cc1[N+](=O)[O-]	7.9	100.6	1.29	2.6	0.4	95.7	nt	nt	nt
O=C(NC1=NCCS1)c1sc2cc(F)ccc2c1Cl	-13.0	116.9	4.81*	-79.3	86.2	171.9*	208.6*	131.3	149.9*
COc1cccc(C(C(=O)Nc2ccc(F)cc2)N(C(=O)Cn2nnc3ccccc32)C2CC2)c1 (centres undefined)	5.4	97.8	0.64	-0.5	2.0	100.5	nt	nt	nt
CSc1ccccc1C(=O)NCCSc1ccccc1	-0.1	100.2	1.25	0.0	24.8	100.0	nt	nt	nt
Clc1ccc(Nc2nc(C3CC3)cs2)cc1	13.3	96.2	5.14*	-59.4	179.8*	153.7*	188.1*	141.6*	100.9
CCOc1ccc(C(O)C(CN2CCOCC2)c2ccccc2)cc1 (centres undefined)	9.6	95.1	1.12	6.9	-6.3	93.8	nt	nt	nt
COC(=O)c1c(C)[nH]c(C(=O)OCc2ccc(F)cc2)c1C	12.7	92.9	2.69	-57.5	67.6	152.3*	163.3*	124.6	102.7
O=c1c2ccccc2nnn1CSc1ccccc1F	14.7	86.5	4.66*	-60.3	152.3*	159.9*	198.3*	115.3	103.2
CCC(C)NC(=O)c1ccccc1NC(=O)CN(c1ccc(OC)cc1)S(C)(=O)=O (centres undefined)	4.6	101.1	0.69	1.9	15.2	98.3	nt	nt	nt
CC(=O)Nc1ccc2nc(-c3ccccc3)cn2c1	9.9	90.7	7.61*	-58.2	169.7*	154.7*	198.5*	114.8	99.8
COc1ccc(NC(=O)Cc2ccc(Cl)c(Cl)c2)cn1	8.5	100.0	1.15	-8.1	8.7	105.5	nt	nt	nt
Cc1nc2cc(NC(=O)Nc3ccc(N4CCOCC4)cc3)ccc2n1C	15.6	90.9	0.94	-3.3	8.1	103.0	nt	nt	nt
CC1(C)CNc2cc([N+](=O)[O-])ccc2S1	5.1	99.0	1.64	-10.5	-26.3	109.4	nt	nt	nt
Cc1ccc(C(=O)Nc2ccc(-c3csc(C)n3)cc2)cc1	12.5	92.5	2.61	-71.6	185.6*	163.5*	187.5*	133.0	92.9
CC(C)NC(=O)NC(=O)COc1c(F)c(F)cc(F)c1F	11.7	94.8	1.05	7.4	7.4	93.2	nt	nt	nt
Cc1ccccc1-c1nnc(Cc2ccccc2)o1	6.5	97.7	2.46	-60.7	71.4	153.6*	175.4*	135.3*	108.4
Cc1ccc2nc(SCn3nnc4ccccc4c3=O)[nH]c2c1	-24.0	124.1	3.77*	-70.1	175.0*	163.2*	180.0*	119.5	129.2*
O=C(Nc1ccc(Oc2ccc(C(=O)O)c(C(=O)O)c2)cc1)c1cccs1	3.0	100.4	1.02	-0.7	-2.3	98.7	nt	nt	nt
c1ccc(CSc2nnc(-c3cccs3)o2)cc1	9.6	93.3	4.63*	-63.9	106.0	158.5*	178.8*	132.3	115.6*
COc1cc(/C=C/C(=O)c2ccccc2O)cc(OC)c1OC	-7.0	107.4	1.53	6.7	-5.0	92.5	nt	nt	nt
CCOC(=O)c1sc2nc(N3CCOCC3)c3c(c2c1N)CC(C(C)C)OC3 (centres undefined)	30.8	80.9	1.24	-1.0	-10.9	100.0	nt	nt	nt
Cc1ccc(OCC(=O)Nc2ccccc2[N+](=O)[O-])c(Br)c1	-0.5	112.1	5.7*	-66.2	154.2*	159.5*	201.8*	135.0*	108.8
O=C(CN1C(=O)NC2(CCCCC2)C1=O)NCc1ccc2c(c1)OCO2	3.3	99.2	0.99	-0.9	33.2	100.2	nt	nt	nt
SMILES	STAT3 blocker	STAT3 activator	NF-kB neuron act	STAT1 inh	APP 5'UTR act	STAT1 act	STAT1 activ conf	NFkB act	STAT3 act STAT1c
CC(=O)NC12CC3CC(C1)CC(C(=O)OCC(=O)c1ccc4c(c1)OCCO4)(C3)C2	-8.6	111.2	3.13	-67.0	155.6*	161.4*	211.5*	125.4	123.6*
COc1cccc(C(=O)NCc2ccc(-c3nc4ccccc4s3)cc2)c1	11.7	94.9	1.63	-15.7	45.2	114.4	nt	nt	nt
Brc1ccc(NC2=Nc3ccccc3CC2)cc1	27.6	79.3	4.68*	-63.0	99.0	157.5*	187.2*	141.3*	101.0
C=CCn1c(COc2cccc(C)c2)nnc1SCn1nnc2ccccc2c1=O	9.7	94.8	1.01	6.6	5.7	94.2	nt	nt	nt
Cn1cccc1-c1cc(C(=O)N2CCc3c([nH]c4ccccc34)C2c2ccccn2)[nH]n1 (centres undefined)	11.0	92.6	0.66	27.2	-9.8	73.3	nt	nt	nt
Cc1ccnc(NC(=O)Nc2ccc3c(c2)N(C)C(=O)CS3)c1	25.2	80.8	1.13	-89.5	38.1	181.2*	191.7*	134.7*	96.4
O=C(Nc1ccc2c(c1)CCC2)c1cccs1	14.3	92.3	6.16*	-60.6	91.6	156.8*	197.6*	136.4*	104.0
Fc1ccc(NC(=S)N/N=C/c2ccc(F)c(F)c2)c(F)c1	6.5	93.4	1.3	-4.8	55.5	104.4	nt	nt	nt
N=c1oc2cc(O)ccc2cc1C(=O)Nc1nc2ccccc2s1	-38.9	127.5	1.63	-74.7	178.5*	168.0*	194.5*	111.8	151.6*
O=C(CN1CCCCC1)N/N=C/c1ccccc1OCc1ccccc1	-5.6	105.8	1.45	-6.6	21.6	105.7	nt	nt	nt
Cc1cc(C(=O)CN2C(=O)NC3(CCCCC3C)C2=O)c(C)n1Cc1cccs1 (centres undefined)	-20.0	114.0	1.35	-61.4	77.4	154.7*	175.2*	133.0	124.6*
CCOC(=O)c1sc(NC(=O)c2sccc2C)cc1C	27.4	82.0	12*	-56.1	154.0*	151.6*	252.0*	129.3	101.4
Cc1ccccc1/C=N/NC(=O)c1sccc1C	16.4	89.4	4.99*	-71.2	69.8	163.0*	205.1*	133.5*	107.2

Screens: PubChem BioAssay, several laboratories
